# HIV Rev-RRE inh = inhibitors of HIV-1 Rev-RRE RNA interaction | Rev peptide-RRE RNA binding, FRET | inhibition, % at 8 µM | P05866 | hit rate 0.79% among 97,000;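 active = inhibition above the screen-wide mean plus 3 SD, cut at about 35% in these data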;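 note: 0% = median DMSO wells and 100% = median Neomycin B control wells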
# Target sequence (P05866 whole entry, looked up): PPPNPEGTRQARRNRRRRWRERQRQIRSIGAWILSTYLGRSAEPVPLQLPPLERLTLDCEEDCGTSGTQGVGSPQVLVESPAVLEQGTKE
#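 Test system: labelled RRE RNA duplex and labelled Rev peptide. Times: 5 min compound–RNA preincubation, then 15 min with peptide, 25 °C. Doses: single-dose 8 µM. Measured by: FRET, excitation 480 nm, emission 540 nm donor and 671 nm acceptor. Measure: % inhibition of FRET ratio versus controls.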
# CYP2C19 inhib = inhibitors of human CYP2C19; inhibition, % at 5 µM; CYP2C19 Supersomes, luciferin-H EGE luminescence, 30 min; hit rate 21% among 96,000;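 active = CYP2C19 inhibition above a set limit at 5 µM in the primary screen, cut at about 50% in these data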;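 note: plate controls were negative control wells for no effect and 2.5 mM tranylcypromine positive control for full effect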
# Target sequence (P33261 whole entry, looked up): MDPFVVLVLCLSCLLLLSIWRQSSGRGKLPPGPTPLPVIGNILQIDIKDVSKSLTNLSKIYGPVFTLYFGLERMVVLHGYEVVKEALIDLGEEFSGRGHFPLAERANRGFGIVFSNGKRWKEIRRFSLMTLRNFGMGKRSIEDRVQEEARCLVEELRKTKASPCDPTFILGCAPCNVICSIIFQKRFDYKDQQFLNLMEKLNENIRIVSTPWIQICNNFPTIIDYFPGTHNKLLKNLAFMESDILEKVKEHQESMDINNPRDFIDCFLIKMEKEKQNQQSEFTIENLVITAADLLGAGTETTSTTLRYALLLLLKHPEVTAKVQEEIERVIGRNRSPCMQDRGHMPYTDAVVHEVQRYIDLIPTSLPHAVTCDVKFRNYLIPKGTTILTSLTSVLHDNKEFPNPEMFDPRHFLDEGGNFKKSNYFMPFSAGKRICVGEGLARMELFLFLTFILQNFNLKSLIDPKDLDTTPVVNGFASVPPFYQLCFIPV
# CYP2C19 act = increases human CYP2C19 enzyme activity | activation factor at 5 µM | P33261 | 96,000 tested, under 10 active | recombinant CYP2C19, luciferin-H EGE luminescence; hits give high values; 0 = fully inhibited enzyme, 1 = untreated enzyme;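 active = activation factor of at least 2 at 5 µM in the primary screen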;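 note: 0 = wells with 2.5 mM tranylcypromine and 1 = vehicle-only wells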
# Cav3 T inh = human Cav3.2 channel inhibition, primary screen; B-score at 10 µM; hit rate 4% among 100,000; AID 449739; O95180; Cav3.2-expressing cells, Fluo-4 calcium fluorescence FDSS; hits give low values;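 active = single-dose well whose peak fluorescence ratio is a statistical outlier from its plate by either plate-standardised score or position-corrected B-score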
# CYP2C9 activ = CYP2C9 (human) activation; P11712; recombinant CYP2C9, luciferin-H conversion, luminescence; hits give high values; factor 1 = untreated enzyme, 0 = blocked; activation factor at 5 µM; hit rate 1.4% among 96,000; AID 1024;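 active = activation factor of 2 or more for CYP2C9 at a 5 µM dose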;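 note: 0 = sulfaphenazole-blocked wells and 1 = vehicle-only wells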
# CYP2C9 inh = blocks human cytochrome P450 2C9; P11712; CYP2C9 Supersomes, luciferin-H conversion, luminescence; inhibition, % at 5 µM; hit rate 20% among 96,000; AID 777;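 active = blocking of liver enzyme CYP2C9 beyond about 50% at 5 µM, limit read from the data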
# An asterisk follows results filed as active; nt = no result shown; [ ] = remark or other dose. The list is not random: actives were taken first. Their share in the collection is about 27%.
SMILES,HIV Rev-RRE inh,CYP2C19 inhib,CYP2C19 act,Cav3 T inh,CYP2C9 activ,CYP2C9 inh
COc1ccc(C)cc1NC(=O)c1nnn(Cc2cccc(F)c2)c1N,1,-8,1.1,0.64,1.3,-34
O=S(=O)(c1cccc2ccccc12)N1CCSC1,nt,38,0.6,-0.9,5.2*,-416
O=C(NCc1ccco1)c1cc2c(s1)CSC2,8,32,0.7,0.77,0.4,56*
CC(C)CC1(C(=O)NCCN2CCOCC2)C=CCN1C(=O)c1ccccc1 (stereo not given),nt,nt,nt,0.38,nt,nt
C/C=C/c1ccc(OCCSc2nc(C)cc(=O)[nH]2)c(OC)c1,nt,16,0.8,0.17,0.5,53*
Cc1ccc(S(=O)(=O)NCCCN2CCOCC2)c(C)c1,nt,64*,0.4,0.034,1.6,-56
Clc1cccc(CSc2nnc([C@@H]3CCCN3)o2)c1,nt,94*,0.1,0.47,1.7,-73
Cc1cccc(Nc2nc(-c3cccs3)cs2)n1,7,nt,nt,-0.4,nt,nt
N#Cc1c(SCC(N)=O)nsc1SCc1ccccc1Cl,3,46,0.5,-0.0015,0.7,29
Cc1ccc(N2C(=O)N(CC(=O)NCc3ccc(Cl)cc3)C(=O)C2C)cc1 (stereo not given),13,74*,0.3,-5.2*,0.8,22
CCSc1nc2ccccc2n1C(=O)/C=C\c1ccc(OC)c(OC)c1,1,4,1,1.8,0.9,10
COc1ccc(NC(=O)CCCN2C(=O)C3C4C=CC(C4)C3C2=O)c(OC)c1 (stereo not given),4,nt,nt,-2.9,nt,nt
O/N=C(\c1ccc(Cl)cc1)c1ncc(C(F)(F)F)cc1Cl,24,98*,0,-6.1*,0.1,86*
CCCCOC(=O)c1ccc(NC(=O)c2ocnc2C)cc1,16,24,0.8,0.4,0.6,41
COc1cccc(NC(=O)CSc2nnc(-c3ccc(C)cc3)o2)c1,7,-16,1.2,-0.11,0.9,7
COc1ccc(-c2nc3ccccc3n2Cc2ccccc2)cc1,12,76*,0.2,-9.9*,0,96*
Cn1c(C(N)=O)cnc1Sc1ncc(C(F)(F)F)cc1Cl,2,2,1,1,1.7,-74
CCOCC(=O)Nc1cc(C(=O)OC)ccc1C(=O)OC,2,29,0.7,0.7,0.7,27
COc1cc(CN(C)Cc2ccccc2)cc(OC)c1O,-2,65*,0.3,0.54,0.7,28
NC(=O)C1(N2CCCCC2)CCN(CC(=O)Nc2ccccc2-c2ccccc2)CC1,8,40,0.6,0.05,0.8,17
CCn1c(SC(C)C(=O)NC2CCCc3ccccc32)nnc1-c1cccs1 (stereo not given),4,89*,0.1,-1.4,0.1,86*
c1ccc(OCCSc2ncnc3nc[nH]c23)cc1,2,nt,nt,-0.57,nt,nt
O=C(Cn1ncc2c1-c1ccccc1OC2)Nc1nc2ccccc2s1,13,46,0.5,-9.4*,0.4,55*
O=C(c1ccco1)N1CCC(c2nc(-c3ccc(F)cc3)no2)CC1,11,18,0.8,-0.26,0.8,16
CC(O)[C@H]1CNC(=O)C(=O)N1CC1(c2ccccc2)CC1 (stereo not given in full),nt,nt,nt,-1.3,nt,nt
SMILES,HIV Rev-RRE inh,CYP2C19 inhib,CYP2C19 act,Cav3 T inh,CYP2C9 activ,CYP2C9 inh
Cn1c(Oc2ccc(Cl)cc2)c(C=O)c2ccccc21,1,58*,0.4,-0.86,0.7,30
Oc1c(C=Nc2cccc3cccnc23)sc2ccccc12,133*[fluorescence artefact?],15,0.9,-2.8,1,4
CCC(=O)Nc1nc(-c2ccccc2)ns1,6,nt,nt,-0.018,nt,nt
CCCCCCN(C(=O)CCCCCN1C(=O)NC(c2ccc(-c3ccccc3)cc2)C(C(=O)OCc2ccccc2)=C1C)C(C(=O)NCCCC)c1cccc(C(=O)OC)c1 (stereo not given),nt,nt,nt,-0.14,nt,nt
O=C(Nc1ccc(Cl)cc1)C1CC=CCC1C(=O)OCC(F)(F)C(F)F (stereo not given),1,21,0.8,-0.028,1,-2
Cn1c(N/N=C/c2ccccc2)nc2sc3c(c2c1=O)CCC3,4,-14,1.1,1.1,1,-3
Cc1csc(NC(=O)C2CCCN2C(=O)Oc2ccccc2)n1 (stereo not given),nt,12,0.9,-1.3,0.9,6
O=C(Cc1ccccc1)N/N=C/c1cccs1,2,26,0.7,0.13,1,-3
COc1ccccc1-n1cnnc1SC1CCOC1=O (stereo not given),11,11,0.9,nt,0.7,34
COc1ccc(/C=N/NC(=O)c2ccc3ccccc3c2)cc1OS(=O)(=O)c1ccc(NC(C)=O)cc1,-4,78*,0.2,-2.1,0.1,87*
Cc1ccc(NC2SC(=O)N(CC(=O)O)C2=O)cc1 (stereo not given),12,-6,1.1,-0.071,0.4,61*
C=CCn1c(SCC(=O)NCCC2=CCCCC2)nc2ccc(Cl)cc2c1=O,12,29,0.7,-1.2,0.4,56*
CC(=O)OCCCN1c2ccccc2Nc2nnc(-c3ccccc3)cc21,1,61*,0.4,-2.5,nt,nt
CCOC(=O)c1sc(NC(=O)CSc2nc3c(c(=O)n2-c2ccc(C)cc2)SCC3)c(C(=O)OCC)c1C,nt,nt,nt,0.29,nt,nt
O=C(Nc1nccs1)c1ccc(NC(=O)c2ccco2)cc1,5,20,0.8,0.078,0.5,51*
COc1cc(-c2nn3c(-c4cccnc4)nnc3s2)cc(OC)c1OC,6,66*,0.3,0.86,0.6,40
CCOc1ccccc1C1CC(c2ccc(F)cc2)Nc2nc(N)nn21 (stereo not given),4,65*,0.3,0.93,0.8,24
Cc1c(NC(=O)c2cc(-c3cccs3)on2)c(=O)n(-c2ccccc2)n1C,2,7,0.9,-0.7,0.9,10
O=C(c1cccs1)N1CCN=C1SCc1cccnc1,4,55*,0.4,1.6,0.7,25
O=C(CSc1nc(N2CCCCC2)nc(N2CCCCC2)n1)N1CCN(c2ccccc2)CC1,nt,77*,0.2,-8.8*,0.2,83*
COc1ccccc1CNC(=O)/C=C/c1cc2c(cc1Br)OCO2,1,4,1,0.071,1.4,-36
C=CCSc1nnc(-c2c[nH]c3ccccc23)n1CC,0,79*,0.2,-0.1,1.1,-10
COc1ccc2nc(/N=C\N(C)C)sc2c1,3,10,0.9,-0.72,1.1,-10
CCN1CCCC1CNC(=O)c1cn(CC)c2ccc(S(=O)(=O)N3CCCCCC3)cc2c1=O (stereo not given),6,13,0.9,nt,0.6,40

# Screening data as filed in PubChem BioAssay.
